The results in this text go back to ChEMBL document CHEMBL4371006, “Discovery of N-[4-(Quinolin-4-yloxy)phenyl]benzenesulfonamides as Novel AXL Kinase Inhibitors” (J Med Chem, 2018).

Molecules are shown by their SMILES. The source made the active and inactive calls. The calls are words filed in the database; no cut-off is given here.

As usually defined, the IC50 is the point on the concentration scale where inhibition reaches its midpoint.

Data set [1] deals with T1, Proto-oncogene tyrosine-protein kinase Src (Homo sapiens, UniProt P12931). Briefly: Inhibition of SRC (unknown origin).
The target of data set [2] is Platelet-derived growth factor receptor beta (Homo sapiens) (UniProt P09619). Briefly: Binding affinity to wild-type human partial length PDGFRB (V582 to Y1009 residues) expressed in bacterial expression system assessed as residual binding level at 5 umol/L by Kinomescan method.
The target of data set [3] is Tyrosine-protein kinase Blk (Homo sapiens) (UniProt P51451). In words: Binding affinity to wild-type human partial length BLK (G211 to L503 residues) expressed in bacterial expression system assessed as residual binding level at 5 umol/L by Kinomescan method.
The target of data set [4] is Macrophage colony-stimulating factor 1 receptor (Homo sapiens) (UniProt P07333). In words: Binding affinity to wild-type human partial length CSF1R (I564 to S939 residues) expressed in bacterial expression system assessed as residual binding level at 5 umol/L by Kinomescan method.
Data set [5] concerns the target Platelet-derived growth factor receptor alpha (Homo sapiens) (UniProt P16234). Briefly: Binding affinity to wild-type human partial length PDGFRA (V575 to D1002 residues) expressed in mammalian expression system assessed as residual binding level at 5 umol/L by Kinomescan method.
Data set [6] deals with Receptor-interacting serine/threonine-protein kinase 2 (Homo sapiens, UniProt O43353). Briefly: Binding affinity to wild-type human partial length RIPK2 (M1 to K310 residues) expressed in bacterial expression system assessed as residual binding level at 5 umol/L by Kinomescan method.
Data set [7] can be described thus: Ratio of IC50 for antimigratory activity against human MDA-MB-231 cells after 3.5 hrs by microscopy based Boyden chamber assay to IC50 for inhibition of AXL (unknown origin).
The target of data set [8] is Serine/threonine-protein kinase 10 (Homo sapiens, UniProt O94804). Briefly: Binding affinity to wild-type human partial length LOK (E16 to V314 residues) expressed in bacterial expression system assessed as residual binding level at 5 umol/L by Kinomescan method.
The target in data set [9] is Epithelial discoidin domain-containing receptor 1 (Homo sapiens) (UniProt Q08345). In words: Binding affinity to wild-type human partial length DDR1 (R565 to V876 residues) expressed in bacterial expression system assessed as residual binding level at 5 umol/L by Kinomescan method.
Data set [10] has as its target Tyrosine-protein kinase ABL1 (Homo sapiens) (UniProt P00519). Briefly: Binding affinity to wild-type human phosphorylated ABL1 (S229 to K512 residues) expressed in mammalian expression system assessed as residual binding level at 5 umol/L by Kinomescan method.
Data set [11] concerns the target Protein-tyrosine kinase 6 (Homo sapiens) (UniProt Q13882). In words: Binding affinity to wild-type human partial length BRK (L166 to T451 residues) expressed in bacterial expression system assessed as residual binding level at 5 umol/L by Kinomescan method.
The target of data set [12] is Tyrosine-protein kinase Lck (Homo sapiens) (UniProt P06239). Briefly: Binding affinity to wild-type human partial length LCK (R207 to P509 residues) expressed in bacterial expression system assessed as residual binding level at 5 umol/L by Kinomescan method.
The target in data set [13] is T2, Epidermal growth factor receptor (Homo sapiens, UniProt P00533). In words: Inhibition of wild type EGFR (unknown origin).
The target of data set [14] is T3, Hepatocyte growth factor receptor (Homo sapiens, UniProt P08581). Briefly: Inhibition of c-MET (unknown origin).
Data set [15] deals with T3, Hepatocyte growth factor receptor. Briefly: Binding affinity to wild type human partial length c-MET (D1010 to S1367 residues) expressed in bacterial expression system assessed as residual binding level at 5 umol/L by Kinomescan method.
The target of data set [16] is T1, Proto-oncogene tyrosine-protein kinase Src. In words: Binding affinity to wild-type human partial length SRC (L240 to L536 residues) expressed in bacterial expression system assessed as residual binding level at 5 umol/L by Kinomescan method.
Data set [17] deals with T2, Epidermal growth factor receptor. In words: Binding affinity to wild-type human partial length EGFR (R669 to V1011 residues) expressed in bacterial expression system assessed as residual binding level at 5 umol/L by Kinomescan method.
The target in data set [18] is T4, Tyrosine-protein kinase receptor UFO (Homo sapiens, UniProt P30530).
T4 sequence (P30530 whole entry): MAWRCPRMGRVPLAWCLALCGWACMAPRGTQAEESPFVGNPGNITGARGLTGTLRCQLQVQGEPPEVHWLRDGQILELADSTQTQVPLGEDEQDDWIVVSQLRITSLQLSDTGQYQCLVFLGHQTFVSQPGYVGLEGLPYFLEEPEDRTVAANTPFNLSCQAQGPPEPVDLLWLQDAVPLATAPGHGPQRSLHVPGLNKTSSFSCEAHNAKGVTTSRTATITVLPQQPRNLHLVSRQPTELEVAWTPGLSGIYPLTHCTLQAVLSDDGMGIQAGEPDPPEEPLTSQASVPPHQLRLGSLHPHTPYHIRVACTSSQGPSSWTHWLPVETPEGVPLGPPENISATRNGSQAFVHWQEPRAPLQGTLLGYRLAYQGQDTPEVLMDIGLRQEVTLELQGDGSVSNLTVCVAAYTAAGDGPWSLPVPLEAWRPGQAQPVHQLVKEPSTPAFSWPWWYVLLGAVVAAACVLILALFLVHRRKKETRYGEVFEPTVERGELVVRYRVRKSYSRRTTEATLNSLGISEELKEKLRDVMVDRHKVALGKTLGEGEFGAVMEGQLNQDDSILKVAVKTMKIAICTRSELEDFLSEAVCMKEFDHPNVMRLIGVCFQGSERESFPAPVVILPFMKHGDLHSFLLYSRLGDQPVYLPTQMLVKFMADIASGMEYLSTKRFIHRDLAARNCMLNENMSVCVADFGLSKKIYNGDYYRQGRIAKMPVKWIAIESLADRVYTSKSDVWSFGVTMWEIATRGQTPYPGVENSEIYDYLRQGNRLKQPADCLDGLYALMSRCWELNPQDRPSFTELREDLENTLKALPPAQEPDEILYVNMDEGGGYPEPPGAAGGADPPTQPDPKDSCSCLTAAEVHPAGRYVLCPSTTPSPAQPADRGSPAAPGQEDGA
In words: Inhibition of AXL (unknown origin).

In data set [19] the target is Tyrosine-protein kinase receptor UFO (Homo sapiens) (UniProt P30530). Briefly: Binding affinity to wild-type human partial length AXL (R497 to Y821 residues) expressed in bacterial expression system assessed as residual binding level at 5 umol/L by Kinomescan method.
The target in data set [20] is Mast/stem cell growth factor receptor Kit (Homo sapiens) (UniProt P10721). Briefly: Binding affinity to wild type human partial length c-KIT (I571 to D952 residues) expressed in bacterial expression system assessed as residual binding level at 5 umol/L by Kinomescan method.
Data set [21] deals with T4, Tyrosine-protein kinase receptor UFO. Briefly: Inhibition of AXL (unknown origin) phosphorylation after 1 hr by ELISA. Background: In an ELISA, binding on a coated surface is turned into a signal by an enzyme label.
The nature of data set [22]: Selectivity ratio of compound effect for anti-invasive activity against human MDA-MB-231 cells to IC50 for AXL (unknown origin) phosphorylation.
Data set [23] concerns MDA-MB-231. Briefly: Antimigratory activity against human MDA-MB-231 cells assessed as inhibition of large cell aggregate formation after 5 hrs by matrigel assay. The data set is classed as functional, cell-based. The note with it: MDA-MB-231, 5 h. In outline: (§1)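 MDA-MB-231 cells (7000/well) seeded on polymerized 3 mg/mL Matrigel (set ≥16 h at 37°C) in serum-free medium; inhibitor added at seeding, aggregates forming over 5 h.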

In data set [24] the test system is MDA-MB-231. Briefly: Antimigratory activity against human MDA-MB-231 cells after 3.5 hrs by microscopy based Boyden chamber assay. The conditions noted are these: MDA-MB-231, 3.5 h. It is filed as functional, cell-based. In outline:
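Modified Boyden chamber: MDA-MB-231 cells plated in 0.1% FCS medium, migrating through 8 µm pore membrane toward 1% FCS chemoattractant for 3.5 h; transmigrated cells counted microscopically in at least 5 random fields per well.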

Data set [25] has as its system MDA-MB-231. In words: Anti-invasive activity against human MDA-MB-231 cells up to 3 uM after 5 hrs by matrigel assay. It is filed as functional, cell-based. In outline: as §1
The subject of data set [26] is MDA-MB-231. Briefly: Antitumor activity against human MDA-MB-231 cells xenografted in mouse assessed as tumor growth inhibition at 10 mg/kg, iv administered 3 times per week measured 3 times per week starting at day 12. The data set is classed as functional, organism-based. The method in brief:
(§2)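 Female SCID/Beige mice inoculated with 2 x 10^6 MDA-MB-231 cells in HBSS:Matrigel (1:1) into third mammary fat pad under ketamine/xylazine. Test agent 30 mg/kg ip twice daily (12 h apart) in PEG400/H2O 70:30, or paclitaxel 10 mg/kg iv three times weekly; 10 mice/group. Tumors measured three times weekly from day 12; lungs and lymph nodes excised, formalin-fixed, nodes H&E-scored (mean ± SEM).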
In general terms: A xenograft is tissue or cells of one species grown in another, often human tumour cells in immunodeficient mice.

Data set [27] in a line: Toxicity in SCID/beige mouse xenografted with human MDA-MB-231 cells assessed as body weight gain at 10 mg/kg, iv administered 3 times per week measured 3 times per week starting at day 12. It is filed as organism-based. The note with it: in vivo.
Data set [28] has as its system MDA-MB-231. Briefly: Antimetastatic activity against human MDA-MB-231 cells xenografted in mouse assessed as reduction in lymph node infiltrates at 10 mg/kg, iv administered 3 times per week measured 3 times per week starting at day 12 by hematoxylin and eosin staining based assay. The data set is classed as functional, organism-based. The method in brief: as §2

Data set [29] deals with MDA-MB-231. Briefly: Antimetastatic activity against human MDA-MB-231 cells xenografted in mouse assessed as reduction in lung metastasis at 10 mg/kg, iv administered 3 times per week measured 3 times per week starting at day 12 by hematoxylin and eosin staining based assay relative to control. It is filed as functional. The arrangement: scale not given: the % may be the effect or the level left. The method in brief: as §2

T3 sequence (P08581 whole entry, the tested form may be a part): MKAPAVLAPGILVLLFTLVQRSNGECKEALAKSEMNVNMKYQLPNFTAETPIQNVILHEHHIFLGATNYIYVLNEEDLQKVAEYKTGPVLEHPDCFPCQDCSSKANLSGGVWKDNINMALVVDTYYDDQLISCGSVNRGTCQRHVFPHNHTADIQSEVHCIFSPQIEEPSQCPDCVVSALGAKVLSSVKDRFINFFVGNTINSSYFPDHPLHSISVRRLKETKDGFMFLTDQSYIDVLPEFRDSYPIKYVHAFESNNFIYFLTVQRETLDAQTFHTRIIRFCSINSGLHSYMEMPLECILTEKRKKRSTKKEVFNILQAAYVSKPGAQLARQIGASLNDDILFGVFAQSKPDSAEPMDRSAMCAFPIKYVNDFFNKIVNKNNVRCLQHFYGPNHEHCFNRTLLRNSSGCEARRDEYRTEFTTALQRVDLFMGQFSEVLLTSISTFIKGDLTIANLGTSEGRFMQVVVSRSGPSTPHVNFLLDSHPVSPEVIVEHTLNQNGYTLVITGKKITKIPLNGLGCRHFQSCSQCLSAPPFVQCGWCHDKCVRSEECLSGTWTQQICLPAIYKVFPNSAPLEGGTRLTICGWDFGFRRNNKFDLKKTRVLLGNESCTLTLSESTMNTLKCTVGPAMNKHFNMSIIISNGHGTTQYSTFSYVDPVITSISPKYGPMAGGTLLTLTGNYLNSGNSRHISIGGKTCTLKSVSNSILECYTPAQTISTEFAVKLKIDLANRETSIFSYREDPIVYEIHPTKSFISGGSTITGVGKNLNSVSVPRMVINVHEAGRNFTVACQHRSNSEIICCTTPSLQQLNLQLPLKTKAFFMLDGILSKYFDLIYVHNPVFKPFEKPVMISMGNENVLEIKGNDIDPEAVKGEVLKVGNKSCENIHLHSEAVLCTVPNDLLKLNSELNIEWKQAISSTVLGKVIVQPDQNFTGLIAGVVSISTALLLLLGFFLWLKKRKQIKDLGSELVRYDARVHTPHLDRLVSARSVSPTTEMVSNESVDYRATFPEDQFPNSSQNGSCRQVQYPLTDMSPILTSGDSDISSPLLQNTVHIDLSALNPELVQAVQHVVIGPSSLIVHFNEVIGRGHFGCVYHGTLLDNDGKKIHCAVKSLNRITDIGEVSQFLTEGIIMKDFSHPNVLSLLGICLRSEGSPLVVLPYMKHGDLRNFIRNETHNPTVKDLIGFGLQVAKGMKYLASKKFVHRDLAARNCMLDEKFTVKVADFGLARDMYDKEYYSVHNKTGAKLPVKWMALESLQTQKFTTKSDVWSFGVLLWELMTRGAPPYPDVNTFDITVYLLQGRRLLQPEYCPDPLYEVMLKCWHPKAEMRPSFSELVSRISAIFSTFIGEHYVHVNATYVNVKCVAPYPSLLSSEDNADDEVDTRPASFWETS
T2 sequence (P00533 whole entry): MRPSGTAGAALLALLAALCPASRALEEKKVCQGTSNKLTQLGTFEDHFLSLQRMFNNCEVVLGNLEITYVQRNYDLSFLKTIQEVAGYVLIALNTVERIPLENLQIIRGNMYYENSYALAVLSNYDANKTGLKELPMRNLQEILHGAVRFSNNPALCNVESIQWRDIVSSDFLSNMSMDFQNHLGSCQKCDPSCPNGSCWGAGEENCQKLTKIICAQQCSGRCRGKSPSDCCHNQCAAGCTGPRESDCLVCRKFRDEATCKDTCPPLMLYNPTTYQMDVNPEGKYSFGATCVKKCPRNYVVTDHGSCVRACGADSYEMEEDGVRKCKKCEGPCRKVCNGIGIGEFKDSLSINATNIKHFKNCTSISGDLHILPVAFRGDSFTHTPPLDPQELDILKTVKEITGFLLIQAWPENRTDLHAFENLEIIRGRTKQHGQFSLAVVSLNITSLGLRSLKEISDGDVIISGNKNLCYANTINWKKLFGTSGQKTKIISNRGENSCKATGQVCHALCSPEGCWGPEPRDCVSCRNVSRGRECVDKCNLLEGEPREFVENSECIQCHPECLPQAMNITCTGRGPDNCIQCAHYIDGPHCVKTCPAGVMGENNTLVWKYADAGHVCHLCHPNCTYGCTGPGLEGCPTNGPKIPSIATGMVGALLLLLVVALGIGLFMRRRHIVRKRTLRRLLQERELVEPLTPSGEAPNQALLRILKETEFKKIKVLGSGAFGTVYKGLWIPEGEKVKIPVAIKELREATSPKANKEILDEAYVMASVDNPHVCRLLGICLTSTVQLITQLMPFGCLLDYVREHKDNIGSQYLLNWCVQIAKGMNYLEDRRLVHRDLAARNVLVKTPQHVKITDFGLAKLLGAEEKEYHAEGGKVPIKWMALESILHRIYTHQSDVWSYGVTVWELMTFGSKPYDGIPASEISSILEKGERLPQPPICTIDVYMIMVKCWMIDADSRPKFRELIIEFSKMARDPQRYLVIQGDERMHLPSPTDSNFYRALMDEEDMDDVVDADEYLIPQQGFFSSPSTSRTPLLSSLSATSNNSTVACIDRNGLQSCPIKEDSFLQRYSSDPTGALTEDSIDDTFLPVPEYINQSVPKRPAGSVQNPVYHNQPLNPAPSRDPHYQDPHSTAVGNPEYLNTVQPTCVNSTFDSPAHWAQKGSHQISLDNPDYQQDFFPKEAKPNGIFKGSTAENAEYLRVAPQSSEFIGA
T1 sequence (P12931 2-536 limits assumed): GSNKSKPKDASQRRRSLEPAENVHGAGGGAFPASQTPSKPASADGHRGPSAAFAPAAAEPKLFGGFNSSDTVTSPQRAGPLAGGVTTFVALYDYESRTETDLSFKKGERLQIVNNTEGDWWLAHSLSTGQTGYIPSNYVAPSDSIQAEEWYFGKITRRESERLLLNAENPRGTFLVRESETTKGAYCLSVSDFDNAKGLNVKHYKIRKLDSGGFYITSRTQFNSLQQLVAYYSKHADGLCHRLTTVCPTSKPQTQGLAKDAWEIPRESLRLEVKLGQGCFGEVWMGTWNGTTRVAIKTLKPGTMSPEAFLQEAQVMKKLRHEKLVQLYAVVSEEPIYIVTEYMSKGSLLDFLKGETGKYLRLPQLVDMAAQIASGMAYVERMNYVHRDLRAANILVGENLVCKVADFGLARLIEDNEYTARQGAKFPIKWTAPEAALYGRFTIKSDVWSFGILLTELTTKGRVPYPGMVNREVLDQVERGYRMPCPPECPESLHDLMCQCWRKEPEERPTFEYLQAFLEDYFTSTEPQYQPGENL
Chain of Epithelial discoidin domain-containing receptor 1 (Homo sapiens) (Q08345 whole entry, the tested form may be a part): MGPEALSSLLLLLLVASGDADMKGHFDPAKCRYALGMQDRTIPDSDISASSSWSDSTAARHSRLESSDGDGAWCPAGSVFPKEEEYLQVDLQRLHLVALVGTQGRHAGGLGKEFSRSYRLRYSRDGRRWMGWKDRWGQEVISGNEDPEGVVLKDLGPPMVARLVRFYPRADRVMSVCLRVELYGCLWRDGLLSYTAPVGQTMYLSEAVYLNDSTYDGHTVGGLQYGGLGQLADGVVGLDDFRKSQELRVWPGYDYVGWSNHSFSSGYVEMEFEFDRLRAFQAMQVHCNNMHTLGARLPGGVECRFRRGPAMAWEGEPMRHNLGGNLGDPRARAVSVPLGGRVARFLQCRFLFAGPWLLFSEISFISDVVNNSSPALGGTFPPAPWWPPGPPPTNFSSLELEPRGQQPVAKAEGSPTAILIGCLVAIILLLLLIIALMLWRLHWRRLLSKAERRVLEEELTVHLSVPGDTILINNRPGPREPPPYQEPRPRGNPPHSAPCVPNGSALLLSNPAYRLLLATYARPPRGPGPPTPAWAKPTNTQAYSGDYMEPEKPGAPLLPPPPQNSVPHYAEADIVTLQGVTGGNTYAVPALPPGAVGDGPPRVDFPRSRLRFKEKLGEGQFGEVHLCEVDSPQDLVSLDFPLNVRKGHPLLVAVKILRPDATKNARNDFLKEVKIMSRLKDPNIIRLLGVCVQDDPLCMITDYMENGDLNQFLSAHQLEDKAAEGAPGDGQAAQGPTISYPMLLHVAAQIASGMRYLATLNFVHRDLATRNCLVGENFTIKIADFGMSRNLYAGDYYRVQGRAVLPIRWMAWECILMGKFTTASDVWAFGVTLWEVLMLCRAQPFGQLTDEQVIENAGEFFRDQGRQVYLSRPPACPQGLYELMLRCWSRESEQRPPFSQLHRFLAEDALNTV
Chain of Protein-tyrosine kinase 6 (Homo sapiens) (Q13882 whole entry, looked up, the tested form may be a part): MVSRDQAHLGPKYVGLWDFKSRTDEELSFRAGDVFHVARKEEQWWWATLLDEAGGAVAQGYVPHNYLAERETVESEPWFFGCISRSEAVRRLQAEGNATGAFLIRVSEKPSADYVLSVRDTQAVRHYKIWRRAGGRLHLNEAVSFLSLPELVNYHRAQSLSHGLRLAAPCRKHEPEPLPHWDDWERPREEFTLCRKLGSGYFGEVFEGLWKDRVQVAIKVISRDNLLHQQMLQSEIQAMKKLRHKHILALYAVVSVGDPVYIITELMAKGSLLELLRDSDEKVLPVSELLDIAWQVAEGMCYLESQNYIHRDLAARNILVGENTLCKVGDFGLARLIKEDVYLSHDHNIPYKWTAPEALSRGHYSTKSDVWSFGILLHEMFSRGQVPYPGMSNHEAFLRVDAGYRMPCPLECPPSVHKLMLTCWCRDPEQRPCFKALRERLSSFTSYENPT
Chain of Tyrosine-protein kinase Lck (Homo sapiens) (P06239 2-509 limits assumed): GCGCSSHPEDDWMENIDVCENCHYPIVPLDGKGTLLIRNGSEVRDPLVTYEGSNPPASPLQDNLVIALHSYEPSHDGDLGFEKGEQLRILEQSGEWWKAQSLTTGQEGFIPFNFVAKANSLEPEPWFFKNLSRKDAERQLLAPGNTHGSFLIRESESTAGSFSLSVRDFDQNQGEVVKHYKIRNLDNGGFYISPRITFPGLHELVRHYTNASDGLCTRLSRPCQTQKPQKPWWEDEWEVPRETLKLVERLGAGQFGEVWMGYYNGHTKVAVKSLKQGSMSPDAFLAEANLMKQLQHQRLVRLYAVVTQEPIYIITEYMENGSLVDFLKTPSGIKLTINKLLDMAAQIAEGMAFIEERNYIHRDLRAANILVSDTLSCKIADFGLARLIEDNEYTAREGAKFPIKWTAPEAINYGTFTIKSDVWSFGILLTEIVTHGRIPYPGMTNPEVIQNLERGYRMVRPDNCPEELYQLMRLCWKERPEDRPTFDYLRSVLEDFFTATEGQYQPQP

For `COc1cc2c(Oc3ccc(NS(=O)(=O)c4ccccc4C(F)(F)F)cc3F)ccnc2cc1OCCCN1CCC(C)CC1`, the half-maximal inhibitory concentration (IC50) came out at 1720 nM in data set [1], 592 nM in data set [13], 609 nM in data set [14] and 46 nM in data set [18]. For the same compound, the result in data set [2], in [3], in data set [4], in data set [5], in data set [6] and in [8] was Active. Moreover, the outcome in data set [9], in data set [10], in data set [11], in [12], in data set [15] and in data set [16] was Active. Further, the result in data set [17], in data set [19] and in [20] was Active. In addition, the “Ratio IC50” value in [7] is above 50.
In turn, `COc1cc2nccc(Oc3ccc(NS(=O)(=O)c4c(F)cccc4F)c(F)c3)c2cc1OC` showed an IC50 in data set [21] above 1000 nM.
In the case of `COc1cc2c(Oc3ccc(NS(=O)(=O)c4ccccc4OC(F)(F)F)cc3F)ccnc2cc1OCCCN1CCN(C)CC1`, the half-maximal inhibitory concentration (IC50) was 1950 nM in data set [1]; 103 nM in the data set on MDA-MB-231 [23]; 3080 nM in data set [13]; 4300 nM in the data set with MDA-MB-231 [24]; 1540 nM in data set [14]; 51 nM in [21]. Moreover, in data set [18], half-maximal inhibition (IC50) was put at 51 nM. In addition, the “Ratio IC50” value in [7] is listed as above 50. Further, the Selectivity ratio in data set [22] is 2 - 6. The inhibition entry with MDA-MB-231 [25] was “Active”.
Turning to `CC(=O)O[C@H]1C(=O)[C@@]2(C)[C@H]([C@H](OC(=O)c3ccccc3)[C@]3(O)C[C@H](OC(=O)[C@H](O)[C@@H](NC(=O)c4ccccc4)c4ccccc4)C(C)=C1C3(C)C)[C@]1(OC(C)=O)CO[C@@H]1C[C@@H]2O` [PACLITAXEL], in the data set on MDA-MB-231 [26], the TGI entry was “Active”. Besides, the results for the Activity entry (in data set [27]; with MDA-MB-231 [29]) were “Toxic” and 54.3%, respectively. For the same compound, the outcome with MDA-MB-231 [28] was inactive.
As to `COc1cc2c(Oc3ccc(NS(=O)(=O)c4cc(F)ccc4F)cc3F)ccnc2cc1OCC(=O)N(C)C`, the IC50 in data set [21] is above 1000 nM.
As to `COc1cc2nccc(Oc3ccc(NS(=O)(=O)c4ccc(F)c(Cl)c4)c(F)c3)c2cc1OC`, the IC50 in data set [21] was above 1000 nM.
`COc1cc2c(Oc3ccc(NS(=O)(=O)c4ccccc4C(F)(F)F)cc3F)ccnc2cc1OCCCN1CCOCC1`: the half-inhibitory concentration (IC50) in data set [1] was determined as 995 nM; in data set [13] it was 650 nM; in data set [14] it was 338 nM; in [21], 21 nM; in data set [18], 21 nM. Also, the outcome in data set [2], in data set [3], in data set [4], in [5], in [6] and in data set [8] was Active. For the same compound, the outcome in [9], in [10], in data set [11], in [12], in data set [15] and in [16] was Active. Besides, the outcome in data set [17], in data set [19] and in [20] was Active. Further, the “Ratio IC50” value in data set [7] is reported as above 50.
